Experiment [1] relates to Helicoverpa punctigera. Put plainly: Insecticidal activity in Heliothis punctigera assessed as mortality at 150 ug.cm'-2 by larval feeding assay. The format is functional. In outline: (§1)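 Artificial diet set in 24-well plates to 1 cm depth; 30 μl of test material in DMSO spread over the surface, with DMSO-only controls. After drying, one first-instar Heliothis punctigera larva placed per well, 16 wells per dose, and each well closed with a polypropylene ball. Held 7 days at 28°, then scored for mortality and survivors weighed; LC50 derived by probit analysis.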

Experiment [2] deals with Helicoverpa punctigera. Put plainly: Insecticidal activity in Heliothis punctigera assessed as mortality by larval feeding assay. The format is functional. In outline: as §1
Experiment [3] has as its system Helicoverpa punctigera. Put plainly: Insecticidal activity in Heliothis punctigera assessed as mortality at 37.5 ug.cm'-2 by larval feeding assay. Type of experiment: functional. In outline:
as §1

In experiment [4] the test system is Helicoverpa punctigera. Put plainly: Insecticidal activity in Heliothis punctigera assessed as weight reduction at 37.5 ug.cm'-2 relative to control. Type of experiment: functional. Also on record: scale not given: the % may be the effect or the level left. In outline: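 Diet-surface feeding test. Molten artificial diet was poured 1 cm deep in 24-well plates, and test material in DMSO (30 μl) was spread on the surface; controls got DMSO only. Once dry, one first-instar H. punctigera larva was placed per well (16 wells per dose) and the well was capped. After 7 days at 28°, mortality was scored and surviving larvae were weighed.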

The subject of the next experiment is Staphylococcus aureus. Put plainly: Antimicrobial activity against Staphylococcus aureus ATCC 6538P after 18 hrs by broth dilution method. Type of experiment: functional. The method in brief: (§2)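 Broth dilution in TS broth in 24-well dishes. Compound dissolved in DMSO and diluted from a starting concentration of 2.5%. Inocula were grown from fresh TS agar plates in TS broth at 37° to A525 0.5, then diluted 10^-4. Incubation was 37° for 18 h. Turbidity was read by eye and confirmed by plating onto TS agar. MIC is the last dilution giving ≤20 colonies.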

Another experiment relates to Micrococcus luteus. Put plainly: Antimicrobial activity against Micrococcus luteus BTA 433 after 18 hrs by broth dilution method. Type of experiment: functional. The conditions noted are these: BTA 433, 18 h. In outline: as §2
For the next experiment, the system named is Escherichia coli. Put plainly: Antimicrobial activity against Escherichia coli K88 BTA 430 after 18 hrs by broth dilution method. The format is functional. The conditions noted are these: K88 BTA 430, 18 h. In outline: as §2
(In general: In broth dilution the organism is exposed to a series of concentrations in liquid medium.)

Another experiment relates to Salmonella typhimurium. Put plainly: Antimicrobial activity against Salmonella Typhimurium BTA 438 after 18 hrs by broth dilution method. The format is functional, Salmonella enterica subsp. enterica serovar Typhimurium. The note with it: Salmonella enterica, BTA 438, 18 h. In outline: as §2
In a further experiment the test system is Shigella sonnei. Put plainly: Antimicrobial activity against Shigella sonnei BTA 431 after 18 hrs by broth dilution method. Type of experiment: functional. The note with it: BTA 431, 18 h. In outline:
as §2

Another experiment has as its system Pseudomonas aeruginosa. Put plainly: Antimicrobial activity against Pseudomonas aeruginosa BTA 429 after 18 hrs by broth dilution method. The note with it: BTA 429, 18 h. Type of experiment: functional. The method in brief: as §2
The test system of a further experiment is Bacillus cereus. Put plainly: Antimicrobial activity against Bacillus cereus BTA 432 after 18 hrs by broth dilution method. The note with it: BTA 432, 18 h. The format is functional. The method in brief: as §2
Another experiment relates to Candida albicans. Put plainly: Antimicrobial activity against Candida albicans ATCC 10231 after 18 hrs by broth dilution method. Type of experiment: functional. The note with it: ATCC 10231, 18 h. The method in brief:
as §2

A further experiment concerns Streptococcus pyogenes. Put plainly: Antimicrobial activity against Streptococcus pyogenes IMR-RNSH after 18 hrs by broth dilution method. Type of experiment: functional. The method in brief:
as §2

The next experiment concerns Proteus mirabilis. Put plainly: Antimicrobial activity against Proteus mirabilis BTA 585 after 18 hrs by broth dilution method. The format is functional. The conditions noted are these: BTA 585, 18 h. The method in brief:
as §2

≈ marks a conversion by molar mass, not a printed value.

Broadly, the MIC is the lowest concentration found to suppress growth. Consider `CC(C)CCCC(=O)Nc1c2sscc-2[nH]c1=O` [XENORHABDIN 2], for which the Activity with Helicoverpa punctigera [1] worked out at 100%; with Helicoverpa punctigera [3] it was 18.8%; in the experiment with Helicoverpa punctigera [4], 64.7%. Besides, in the experiment on Helicoverpa punctigera [2], the LC50 is reported as 59.5 ug.cm'-2. The minimum inhibitory concentration (MIC) is 20 µg/mL (≈ 70.3 µM) against Staphylococcus aureus; 0.156 µg/mL (≈ 0.549 µM) in the experiment with Micrococcus luteus; over 100 µg/mL in the experiment with Escherichia coli; over 100 µg/mL against Salmonella typhimurium; over 100 µg/mL in the experiment on Shigella sonnei; over 100 µg/mL in the experiment with Pseudomonas aeruginosa. Also, the minimal inhibitory concentration (MIC) in the experiment on Bacillus cereus was 3.13 µg/mL (≈ 11 µM); against Candida albicans it was over 100 µg/mL; in the experiment with Streptococcus pyogenes, 1.25 µg/mL (≈ 4.4 µM); with Proteus mirabilis, over 100 µg/mL.
